Key:
[1] = tested on: MCF7 (ATCC – HTB-22, breast carcinoma); experiment: MTT cell viability assay, MCF7; type: cell-based; settings: Homo sapiens, MCF7, read-out: IC50 MCF7
[2] = tested on: MRC5 (ATCC – CCL-171, human diploid fibroblast cell line); experiment: cells; settings: MRC5, read-out: IC50 MRC5
[3] = tested on: A549 (ATCC – CCL-185, lung carcinoma); experiment: MTT cell viability assay, A549; type: cell-based; settings: Homo sapiens, A549, read-out: IC50 A549
[4] = tested on: HCT116 (ATCC – CCL-247, colon carcinoma); experiment: MTT cell viability assay, HCT116; type: cell-based; settings: Homo sapiens, HCT-116, read-out: IC50 HCT116
[5] = tested on: MCF7 cell line; experiment: γH2AX labelling for DNA double-strand breaks; type: cell-based; settings: compounds at IC50, etoposide 10 μM
Method in brief: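 To detect DNA double-strand breaks, MCF7 cells were exposed to the test compounds for 24 and 48 h, with etoposide as the positive control and 0.1% DMSO as the vehicle. γH2AX labelling was quantified by flow cytometry. n = 3; two-way ANOVA with Tukey's test.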

[6] = tested on: MCF7 breast cancer cells; experiment: Apoptosis, annexin V staining and flow cytometry; type: cell-based; settings: compounds at IC50, etoposide 10 μM
Method in brief: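 MCF7 cells were exposed to the test compounds for 24 or 48 h, with etoposide (10 μM) as the positive control and 0.1% DMSO as the untreated control. Cells were stained with annexin V and analysed by flow cytometry into live, early apoptotic and late apoptotic fractions.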

[7] = tested on: MCF7 cells; experiment: Cell cycle analysis; type: cell-based; settings: compounds at IC50, ETP 10 μM
Method in brief: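 MCF7 cells were treated with the test compounds for 24 and 48 h, with etoposide as the positive control and 0.1% DMSO as the vehicle. Cells were stained with propidium iodide and their G1, S and G2 distribution was read by flow cytometry. n = 3; two-way ANOVA with Tukey's test.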

`N#CC1=C(N)OC2=C(C(=O)CCC2)C1c1ccc(-n2ccc(C(F)(F)F)n2)cc1` (stereo not drawn) [Compound 7e, 2-Amino-5-oxo-4-(4-(3-(trifluoromethyl)-1H-pyrazol-1-yl)phenyl)-5,6,7,8-tetrahydro-4H-chromene-3-carbonitrile] was tested, and the IC50 [1] was 15 ± 0.78 µM, the IC50 [2] was over 200 µM and the IC50 [3] was 18 ± 0.45 µM. It also gave an IC50 [4] of 72.2 ± 0.96 µM.
Work on `N#CC1=C(N)Oc2c(c(=O)oc3ccccc23)C1c1ccc(OCc2cn(-c3ccccc3)nn2)cc1` (stereo not drawn) [Compound 15a, 2-Amino-5-oxo-4-(4-((1-phenyl-1H-1,2,3-triazol-4-yl)methoxy)phenyl)-4H,5H-pyrano[3,2-c]chromene-3-carbonitrile] yielded an IC50 [1] of over 200 µM, an IC50 [2] of 146.5 ± 0.53 µM and an IC50 [3] of over 200 µM. For the same molecule, the IC50 [4] was over 200 µM.
In the case of `Cc1cc(C)n(-c2ccc(C3C(C#N)=C(N)OC4=C3C(=O)CCC4)cc2)n1` (stereo not drawn) [Compound 7c, 2-Amino-4-(4-(3,5-dimethyl-1H-pyrazol-1-yl)phenyl)-5-oxo-5,6,7,8-tetrahydro-4H-chromene-3-carbonitrile], the IC50 [1] is reported as 22.9 ± 1.31 µM, the IC50 [2] is reported as over 200 µM and the IC50 [3] is reported as over 200 µM. For the same molecule, the IC50 [4] was 194 ± 6.01 µM.
In the case of `N#CC1=C(N)Oc2c(c(=O)oc3ccccc23)C1c1ccc(-n2cnnn2)cc1` (stereo not drawn) [Compound 15g, 4-(4-(1H-Tetrazol-1-yl)phenyl)-2-amino-5-oxo-4H,5H-pyrano[3,2-c]chromene-3-carbonitrile], the IC50 [1] is reported as over 200 µM, the IC50 [2] is reported as over 200 µM and the IC50 [3] is reported as over 200 µM. The IC50 [4] was over 200 µM.
`Cc1cc2c(c(=O)o1)C(c1ccc(OCc3cn(-c4ccccc4)nn3)cc1)C(C#N)=C(N)O2` (stereo not drawn) [Compound 17a, 2-Amino-7-methyl-5-oxo-4-(4-((1-phenyl-1H-1,2,3-triazol-4-yl)methoxy)phenyl)-4H,5H-pyrano[4,3-b]pyran-3-carbonitrile] showed an IC50 [1] of over 200 µM, an IC50 [2] of over 200 µM and an IC50 [3] of 80.5 ± 4.68 µM. It also gave an IC50 [4] of over 200 µM.
For `Cc1cnn(-c2ccc(C3C(C#N)=C(N)OC4=C3C(=O)CCC4)cc2)c1` (stereo not drawn) [Compound 7b, 2-Amino-4-(4-(4-methyl-1H-pyrazol-1-yl)phenyl)-5-oxo-5,6,7,8-tetrahydro-4H-chromene-3-carbonitrile], the IC50 [1] was 24 ± 2.27 µM, the IC50 [2] was over 200 µM and the IC50 [3] was 147 ± 3.61 µM. The IC50 [4] was 163 ± 3.14 µM.
Molecule `N#CC1=C(N)Oc2c(c(=O)oc3ccccc23)C1c1ccc(-n2ccnn2)cc1` (stereo not drawn) [Compound 15f, 4-(4-(1H-1,2,3-Triazol-1-yl)phenyl)-2-amino-5-oxo-4H,5H-pyrano[3,2-c]chromene-3-carbonitrile] has an IC50 [1] of 145 ± 2.75 µM, an IC50 [2] of 156 ± 0.48 µM and an IC50 [3] of 72.9 ± 2.26 µM. The IC50 [4] was 163 ± 5.45 µM.
In the case of `Cc1cc2c(c(=O)o1)C(c1ccc(OCc3cn(-c4ccc(Cl)cc4)nn3)cc1)C(C#N)=C(N)O2` (stereo not drawn) [Compound 17b, 2-Amino-4-(4-((1-(4-chlorophenyl)-1H-1,2,3-triazol-4-yl)methoxy)phenyl)-7-methyl-5-oxo-4H,5H-pyrano[4,3-b]pyran-3-carbonitrile], the IC50 [1] is reported as 36.06 ± 0.31 µM, the IC50 [2] is reported as over 200 µM and the IC50 [3] is reported as 20.4 ± 1.87 µM. It also gave an IC50 [4] of 47.4 ± 4.13 µM.
`N#CC1=C(N)Oc2c(c(=O)oc3ccccc23)C1c1ccc(OCc2cn(-c3ccc(Cl)cc3)nn2)cc1` (stereo not drawn) [Compound 15b, 2-Amino-4-(4-((1-(4-chlorophenyl)-1H-1,2,3-triazol-4-yl)methoxy)phenyl)-5-oxo-4H,5H-pyrano[3,2-c]chromene-3-carbonitrile] was tested, and the IC50 [1] was over 200 µM, the IC50 [2] was over 200 µM and the IC50 [3] was over 200 µM. It also gave an IC50 [4] of over 200 µM.
`Cc1ccc(-n2cc(COc3ccc(C4C(C#N)=C(N)Oc5cc(C)oc(=O)c54)cc3)nn2)cc1` (stereo not drawn) [Compound 17d, 2-Amino-7-methyl-5-oxo-4-(4-((1-(p-tolyl)-1H-1,2,3-triazol-4-yl)methoxy)phenyl)-4H,5H-pyrano[4,3-b]pyran-3-carbonitrile] was tested, and the IC50 [1] was over 200 µM, the IC50 [2] was over 200 µM and the IC50 [3] was over 200 µM. For the same molecule, the IC50 [4] was over 200 µM.
Work on `Cc1cncn1-c1ccc(C2C(C#N)=C(N)OC3=C2C(=O)CC(C)(C)C3)cc1` (stereo not drawn) [Compound 8c, 2-Amino-7,7-dimethyl-4-(4-(5-methyl-1H-imidazol-1-yl)phenyl)-5-oxo-5,6,7,8-tetrahydro-4H-chromene-3-carbonitrile] yielded an IC50 [1] of 83.2 ± 2.11 µM, an IC50 [2] of over 200 µM and an IC50 [3] of 133 ± 5.81 µM. It also gave an IC50 [4] of 162 ± 6.91 µM.
`CCc1nccn1-c1ccc(C2C(C#N)=C(N)OC3=C2C(=O)CC(C)(C)C3)cc1` (stereo not drawn) [Compound 8d, 2-Amino-4-(4-(2-ethyl-1H-imidazol-1-yl)phenyl)-7,7-dimethyl-5-oxo-5,6,7,8-tetrahydro-4H-chromene-3-carbonitrile] gave an IC50 [1] of over 200 µM, an IC50 [2] of over 200 µM and an IC50 [3] of 19.8 ± 0.94 µM. For the same molecule, the IC50 [4] was 137 ± 5.82 µM.
`N#CC1=C(N)OC2=C(C(=O)CCC2)C1c1ccc(-n2cc(Br)cn2)cc1` (stereo not drawn) [Compound 7d, 2-Amino-4-(4-(4-bromo-1H-pyrazol-1-yl)phenyl)-5-oxo-5,6,7,8-tetrahydro-4H-chromene-3-carbonitrile] showed an IC50 [1] of 56.1 ± 3.79 µM, an IC50 [2] of over 200 µM and an IC50 [3] of 23.6 ± 1.29 µM. It also gave an IC50 [4] of 45.7 ± 0.67 µM.
For `COc1ccc(-n2cc(COc3ccc(C4C(C#N)=C(N)Oc5cc(C)oc(=O)c54)cc3)nn2)cc1` (stereo not drawn) [Compound 17e, 2-Amino-4-(4-((1-(4-methoxyphenyl)-1H-1,2,3-triazol-4-yl)methoxy)phenyl)-7-methyl-5-oxo-4H,5H-pyrano[4,3-b]pyran-3-carbonitrile], the IC50 [1] was 52.2 ± 1.34 µM, the IC50 [2] was over 200 µM and the IC50 [3] was over 200 µM. It also gave an IC50 [4] of over 200 µM.
Work on `COc1ccc(-n2cc(COc3ccc(C4C(C#N)=C(N)Oc5c4c(=O)oc4ccccc54)cc3)nn2)cc1` (stereo not drawn) [Compound 15e, 2-Amino-4-(4-((1-(4-methoxyphenyl)-1H-1,2,3-triazol-4-yl)methoxy)phenyl)-5-oxo-4H,5H-pyrano[3,2-c]chromene-3-carbonitrile] yielded an IC50 [1] of over 200 µM, an IC50 [2] of over 200 µM and an IC50 [3] of over 200 µM. For the same molecule, the IC50 [4] was over 200 µM.
`N#CC1=C(N)Oc2c(c(=O)oc3ccccc23)C1c1ccc(OCc2cn(-c3ccc(Br)cc3)nn2)cc1` (stereo not drawn) [Compound 15c, 2-Amino-4-(4-((1-(4-bromophenyl)-1H-1,2,3-triazol-4-yl)methoxy)phenyl)-5-oxo-4H,5H-pyrano[3,2-c]chromene-3-carbonitrile] gave an IC50 [1] of over 200 µM, an IC50 [2] of 66.9 ± 1.6 µM and an IC50 [3] of over 200 µM. The IC50 [4] was over 200 µM.
In the case of `Cc1cc2c(c(=O)o1)C(c1ccc(OCc3cn(-c4ccc(Br)cc4)nn3)cc1)C(C#N)=C(N)O2` (stereo not drawn) [Compound 17c, 2-Amino-4-(4-((1-(4-bromophenyl)-1H-1,2,3-triazol-4-yl)methoxy)phenyl)-7-methyl-5-oxo-4H,5H-pyrano[4,3-b]pyran-3-carbonitrile], the IC50 [1] is reported as over 200 µM, the IC50 [2] is reported as over 200 µM and the IC50 [3] is reported as over 200 µM. For the same molecule, the IC50 [4] was over 200 µM.
With `COc1cc([C@@H]2c3cc4c(cc3[C@@H](O[C@@H]3O[C@@H]5CO[C@@H](C)O[C@H]5[C@H](O)[C@H]3O)[C@H]3COC(=O)[C@H]23)OCO4)cc(OC)c1O` [Etoposide, reference compound] the γH2AX levels ([5]; MCF7, 24 hours) was 8.8 ± 0.62, the γH2AX levels ([5]; MCF7, 48 hours) was 39.44 ± 1.69 and the early apoptotic cells ([6]; MCF7, 24 hours) was 6.42 ± 0.27%. The late apoptotic cells ([6]; MCF7, 24 hours) was 12.25 ± 0.08%, the early apoptotic cells ([6]; MCF7, 48 hours) was 3.28 ± 0.16% and the late apoptotic cells ([6]; MCF7, 48 hours) was 11.8 ± 0.29%. The live cells ([6]; MCF7, 48 hours) was 83.15 ± 0.50%, the “cells in G1 phase” value ([7]; MCF7, 24 hours) was 26.61 ± 0.54% and the “cells in G2 (G2/M) phase” value ([7]; MCF7, 24 hours) was 49.03 ± 0.99%. For the same molecule, the G1 phase population ([7]; MCF7, 48 hours) was 18.3 ± 1.67% and the “G2 (G2/M) phase population” value ([7]; MCF7, 48 hours) was 59.36 ± 4.79%.
In the case of `Cc1cc2c(c(=O)o1)C(c1ccc(-n3cnnn3)cc1)C(C#N)=C(N)O2` (stereo not drawn) [Compound 17g, 4-(4-(1H-Tetrazol-1-yl)phenyl)-2-amino-7-methyl-5-oxo-4H,5H-pyrano[4,3-b]pyran-3-carbonitrile], the IC50 [1] is reported as 39.2 ± 2.71 µM, the IC50 [2] is reported as over 200 µM and the IC50 [3] is reported as 164 ± 3.26 µM. The IC50 [4] was over 200 µM.
`Cc1ccc(-n2cc(COc3ccc(C4C(C#N)=C(N)Oc5c4c(=O)oc4ccccc54)cc3)nn2)cc1` (stereo not drawn) [Compound 15d, 2-Amino-5-oxo-4-(4-((1-(p-tolyl)-1H-1,2,3-triazol-4-yl)methoxy)phenyl)-4H,5H-pyrano[3,2-c]chromene-3-carbonitrile] gave an IC50 [1] of over 200 µM, an IC50 [2] of over 200 µM and an IC50 [3] of over 200 µM. The IC50 [4] was over 200 µM.
For `Cc1cc2c(c(=O)o1)C(c1ccc(-n3ccnn3)cc1)C(C#N)=C(N)O2` (stereo not drawn) [Compound 17f, 4-(4-(1H-1,2,3-Triazol-1-yl)phenyl)-2-amino-7-methyl-5-oxo-4H,5H-pyrano[4,3-b]pyran-3-carbonitrile], the IC50 [1] was 30.3 ± 1.73 µM, the IC50 [2] was over 200 µM and the IC50 [3] was over 200 µM. The IC50 [4] was over 200 µM.
Work on `Cc1ccn(-c2ccc(C3C(C#N)=C(N)OC4=C3C(=O)CCC4)cc2)n1` (stereo not drawn) [Compound 7a, 2-amino-4-(4-(3-methyl-1H-pyrazol-1-yl)phenyl)-5-oxo-5,6,7,8-tetrahydro-4H-chromene-3-carbonitrile] yielded an IC50 [1] of 190 ± 5.34 µM, an IC50 [2] of over 200 µM and an IC50 [3] of 89.7 ± 4.38 µM. For the same molecule, the IC50 [4] was 139 ± 3.89 µM.
`CC1(C)CC(=O)C2=C(C1)OC(N)=C(C#N)C2c1ccc(-n2cnc(Br)c2)cc1` (stereo not drawn) [Compound 8e, 2-Amino-4-(4-(4-bromo-1H-imidazol-1-yl)phenyl)-7,7-dimethyl-5-oxo-5,6,7,8-tetrahydro-4H-chromene-3-carbonitrile] was tested, and the IC50 [1] was 74.87 ± 0.17 µM, the IC50 [2] was over 200 µM and the IC50 [3] was 30.6 ± 1.85 µM. It also gave an IC50 [4] of 77.6 ± 1.58 µM.
